# From ChEMBL document CHEMBL4689842, “EUbOPEN Chemogenomics Library wave 1” (2021)
# Test system: HEK-293T
# Experiment: Multiplex assay against HEK293T;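 on Population Tubulin-Different-Phenotype (%): share of the cells with healthy nuclei that show this phenotype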
# Format: toxicity, cell-based
# Settings: human
# Summary of the method: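 Phenotypes for tubulin, mitochondrial mass and membrane permeability are expressed as per cents of healthy-nucleus cells. Cells were stained live at seeding with Hoechst33342, BioTracker Green Microtubule Cytoskeleton Dye, MitoTracker Red and Annexin V Alexa Fluor 680, then imaged after compound addition on a CQ1 microscope at 37°C and 5% CO2. Machine-learning gating in CellPathfinder separated Hoechst high-intensity objects from normal cells, divided normal cells by nuclear state (healthy, pyknosed, fragmented) and divided pyknosed cells into mitotic or apoptotic.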
# [1] = 12 h, 1 µM, compound concentration 1 uM, replicate 1
# [2] = 12 h, 1 µM, compound concentration 1 uM, replicate 2
# [3] = 12 h, 10 µM, compound concentration 10 uM, replicate 1
# [4] = 12 h, 10 µM, compound concentration 10 uM, replicate 2
# [5] = 24 h, 1 µM, compound concentration 1 uM, replicate 1
# [6] = 24 h, 1 µM, compound concentration 1 uM, replicate 2
# [7] = 24 h, 10 µM, compound concentration 10 uM, replicate 1
# [8] = 24 h, 10 µM, compound concentration 10 uM, replicate 2
# [9] = 48 h, 1 µM, compound concentration 1 uM, replicate 1
# [10] = 48 h, 1 µM, compound concentration 1 uM, replicate 2
# [11] = 48 h, 10 µM, compound concentration 10 uM, replicate 1
# [12] = 48 h, 10 µM, compound concentration 10 uM, replicate 2
compound,measurement,setting,value
CN1CCN(c2ccc(OC(F)(F)F)c(Nc3ncc4c(n3)-c3c(c(C(N)=O)nn3CCO)CC4)c2)CC1 [ONVANSERTIB],Population Apoptotic (%),[1],68%
same,Population Fragmented Nuclei (%),[1],13%
same,Population Healthy Nuclei (%),[1],36%
same,Population Hoechst High Intensity Objects (%),[1],16%
same,Population Membrane Permeable-Phenotype (%),[1],6%
same,Population Mitochondria Different-Phenotype (%),[1],83%
same,Population Mitotic Cells (%),[1],31%
same,Population Normal (%),[1],83%
same,Population Pyknosed Nuclei (%),[1],50%
same,Population Tubulin-Different-Phenotype (%),[1],39%
same,Total Cell Count,[1],216
same,Population Apoptotic (%),[2],21%
same,Population Fragmented Nuclei (%),[2],11%
same,Population Healthy Nuclei (%),[2],23%
same,Population Hoechst High Intensity Objects (%),[2],5%
same,Population Membrane Permeable-Phenotype (%),[2],0%
same,Population Mitochondria Different-Phenotype (%),[2],32%
same,Population Mitotic Cells (%),[2],78%
same,Population Normal (%),[2],94%
same,Population Pyknosed Nuclei (%),[2],65%
same,Population Tubulin-Different-Phenotype (%),[2],24%
same,Total Cell Count,[2],113
same,Population Apoptotic (%),[3],67%
same,Population Fragmented Nuclei (%),[3],8%
same,Population Healthy Nuclei (%),[3],41%
same,Population Hoechst High Intensity Objects (%),[3],12%
same,Population Mitochondria Different-Phenotype (%),[3],98%
same,Population Mitotic Cells (%),[3],32%
same,Population Normal (%),[3],87%
same,Population Pyknosed Nuclei (%),[3],49%
same,Population Tubulin-Different-Phenotype (%),[3],96%
same,Total Cell Count,[3],269
same,Population Apoptotic (%),[4],31%
same,Population Fragmented Nuclei (%),[4],5%
same,Population Healthy Nuclei (%),[4],30%
same,Population Hoechst High Intensity Objects (%),[4],2%
same,Population Membrane Permeable-Phenotype (%),[4],1%
same,Population Mitochondria Different-Phenotype (%),[4],82%
same,Population Mitotic Cells (%),[4],68%
same,Population Normal (%),[4],97%
same,Population Pyknosed Nuclei (%),[4],64%
same,Population Tubulin-Different-Phenotype (%),[4],81%
same,Total Cell Count,[4],234
same,Population Apoptotic (%),[5],60%
same,Population Fragmented Nuclei (%),[5],16%
same,Population Healthy Nuclei (%),[5],23%
same,Population Hoechst High Intensity Objects (%),[5],14%
same,Population Membrane Permeable-Phenotype (%),[5],9%
same,Population Mitochondria Different-Phenotype (%),[5],83%
same,Population Mitotic Cells (%),[5],39%
same,Population Normal (%),[5],85%
same,Population Pyknosed Nuclei (%),[5],60%
same,Population Tubulin-Different-Phenotype (%),[5],67%
same,Total Cell Count,[5],211
same,Population Apoptotic (%),[6],15%
same,Population Fragmented Nuclei (%),[6],11%
same,Population Healthy Nuclei (%),[6],26%
same,Population Hoechst High Intensity Objects (%),[6],9%
same,Population Membrane Permeable-Phenotype (%),[6],0%
same,Population Mitochondria Different-Phenotype (%),[6],68%
same,Population Mitotic Cells (%),[6],84%
same,Population Normal (%),[6],90%
same,Population Pyknosed Nuclei (%),[6],62%
same,Population Tubulin-Different-Phenotype (%),[6],62%
same,Total Cell Count,[6],122
same,Population Apoptotic (%),[7],55%
same,Population Fragmented Nuclei (%),[7],7%
same,Population Healthy Nuclei (%),[7],41%
same,Population Hoechst High Intensity Objects (%),[7],15%
same,Population Membrane Permeable-Phenotype (%),[7],2%
same,Population Mitochondria Different-Phenotype (%),[7],95%
same,Population Mitotic Cells (%),[7],44%
same,Population Normal (%),[7],84%
same,Population Pyknosed Nuclei (%),[7],50%
same,Population Tubulin-Different-Phenotype (%),[7],90%
same,Total Cell Count,[7],303
same,Population Apoptotic (%),[8],42%
same,Population Fragmented Nuclei (%),[8],5%
same,Population Healthy Nuclei (%),[8],39%
same,Population Hoechst High Intensity Objects (%),[8],4%
same,Population Membrane Permeable-Phenotype (%),[8],4%
same,Population Mitochondria Different-Phenotype (%),[8],83%
same,Population Mitotic Cells (%),[8],57%
same,Population Normal (%),[8],95%
same,Population Pyknosed Nuclei (%),[8],54%
same,Population Tubulin-Different-Phenotype (%),[8],83%
same,Total Cell Count,[8],256
same,Population Apoptotic (%),[9],57%
same,Population Fragmented Nuclei (%),[9],20%
same,Population Healthy Nuclei (%),[9],18%
same,Population Hoechst High Intensity Objects (%),[9],20%
same,Population Membrane Permeable-Phenotype (%),[9],0%
same,Population Mitochondria Different-Phenotype (%),[9],59%
same,Population Mitotic Cells (%),[9],42%
same,Population Normal (%),[9],79%
same,Population Pyknosed Nuclei (%),[9],60%
same,Population Tubulin-Different-Phenotype (%),[9],43%
same,Total Cell Count,[9],213
same,Population Apoptotic (%),[10],36%
same,Population Fragmented Nuclei (%),[10],12%
same,Population Healthy Nuclei (%),[10],45%
same,Population Hoechst High Intensity Objects (%),[10],8%
same,Population Membrane Permeable-Phenotype (%),[10],6%
same,Population Mitochondria Different-Phenotype (%),[10],30%
same,Population Mitotic Cells (%),[10],63%
same,Population Normal (%),[10],91%
same,Population Pyknosed Nuclei (%),[10],42%
same,Population Tubulin-Different-Phenotype (%),[10],59%
same,Total Cell Count,[10],118
same,Population Apoptotic (%),[11],64%
same,Population Fragmented Nuclei (%),[11],14%
same,Population Healthy Nuclei (%),[11],29%
same,Population Hoechst High Intensity Objects (%),[11],14%
same,Population Membrane Permeable-Phenotype (%),[11],2%
same,Population Mitochondria Different-Phenotype (%),[11],95%
same,Population Mitotic Cells (%),[11],35%
same,Population Normal (%),[11],85%
same,Population Pyknosed Nuclei (%),[11],55%
same,Population Tubulin-Different-Phenotype (%),[11],89%
same,Total Cell Count,[11],267
same,Population Apoptotic (%),[12],51%
same,Population Fragmented Nuclei (%),[12],6%
same,Population Healthy Nuclei (%),[12],42%
same,Population Hoechst High Intensity Objects (%),[12],6%
same,Population Mitochondria Different-Phenotype (%),[12],78%
same,Population Mitotic Cells (%),[12],48%
same,Population Normal (%),[12],93%
same,Population Pyknosed Nuclei (%),[12],51%
same,Population Tubulin-Different-Phenotype (%),[12],84%
same,Total Cell Count,[12],246
CCN(CC)CCCCNc1ncc2cc(-c3cc(OC)cc(OC)c3)c(NC(=O)NC(C)(C)C)nc2n1 [PD-173074],Population Apoptotic (%),[1],8%
same,Population Fragmented Nuclei (%),[1],79%
same,Population Healthy Nuclei (%),[1],8%
same,Population Hoechst High Intensity Objects (%),[1],69%
same,Population Membrane Permeable-Phenotype (%),[1],15%
same,Population Mitochondria Different-Phenotype (%),[1],31%
same,Population Mitotic Cells (%),[1],91%
same,Population Normal (%),[1],30%
same,Population Pyknosed Nuclei (%),[1],11%
same,Population Tubulin-Different-Phenotype (%),[1],42%
same,Total Cell Count,[1],685
same,Population Apoptotic (%),[2],6%
same,Population Fragmented Nuclei (%),[2],80%
same,Population Healthy Nuclei (%),[2],1%
same,Population Hoechst High Intensity Objects (%),[2],80%
same,Population Membrane Permeable-Phenotype (%),[2],66%
same,Population Mitochondria Different-Phenotype (%),[2],0%
same,Population Mitotic Cells (%),[2],93%
same,Population Normal (%),[2],19%
same,Population Pyknosed Nuclei (%),[2],17%
same,Population Tubulin-Different-Phenotype (%),[2],66%
same,Total Cell Count,[2],917
same,Population Fragmented Nuclei (%),[3],29%
same,Population Healthy Nuclei (%),[3],52%
same,Population Hoechst High Intensity Objects (%),[3],48%
same,Population Membrane Permeable-Phenotype (%),[3],26%
same,Population Mitochondria Different-Phenotype (%),[3],6%
same,Population Normal (%),[3],51%
same,Population Pyknosed Nuclei (%),[3],17%
same,Population Tubulin-Different-Phenotype (%),[3],33%
same,Total Cell Count,[3],693
same,Population Apoptotic (%),[4],28%
same,Population Fragmented Nuclei (%),[4],7%
same,Population Healthy Nuclei (%),[4],85%
same,Population Hoechst High Intensity Objects (%),[4],42%
same,Population Membrane Permeable-Phenotype (%),[4],22%
same,Population Mitochondria Different-Phenotype (%),[4],24%
same,Population Mitotic Cells (%),[4],71%
same,Population Normal (%),[4],57%
same,Population Pyknosed Nuclei (%),[4],7%
same,Population Tubulin-Different-Phenotype (%),[4],71%
same,Total Cell Count,[4],1213
same,Population Apoptotic (%),[5],32%
same,Population Fragmented Nuclei (%),[5],84%
same,Population Healthy Nuclei (%),[5],6%
same,Population Hoechst High Intensity Objects (%),[5],55%
same,Population Membrane Permeable-Phenotype (%),[5],36%
same,Population Mitochondria Different-Phenotype (%),[5],15%
same,Population Mitotic Cells (%),[5],68%
same,Population Normal (%),[5],44%
same,Population Pyknosed Nuclei (%),[5],8%
same,Population Tubulin-Different-Phenotype (%),[5],26%
same,Total Cell Count,[5],629
same,Population Apoptotic (%),[6],0%
same,Population Fragmented Nuclei (%),[6],91%
same,Population Healthy Nuclei (%),[6],1%
same,Population Hoechst High Intensity Objects (%),[6],60%
same,Population Membrane Permeable-Phenotype (%),[6],0%
same,Population Mitochondria Different-Phenotype (%),[6],20%
same,Population Mitotic Cells (%),[6],100%
same,Population Normal (%),[6],39%
same,Population Pyknosed Nuclei (%),[6],6%
same,Population Tubulin-Different-Phenotype (%),[6],60%
same,Total Cell Count,[6],891
same,Population Apoptotic (%),[7],28%
same,Population Fragmented Nuclei (%),[7],17%
same,Population Healthy Nuclei (%),[7],71%
same,Population Hoechst High Intensity Objects (%),[7],36%
same,Population Membrane Permeable-Phenotype (%),[7],25%
same,Population Mitochondria Different-Phenotype (%),[7],9%
same,Population Mitotic Cells (%),[7],71%
same,Population Normal (%),[7],63%
same,Population Pyknosed Nuclei (%),[7],11%
same,Population Tubulin-Different-Phenotype (%),[7],50%
same,Total Cell Count,[7],733
same,Population Apoptotic (%),[8],15%
same,Population Fragmented Nuclei (%),[8],16%
same,Population Healthy Nuclei (%),[8],80%
same,Population Hoechst High Intensity Objects (%),[8],27%
same,Population Membrane Permeable-Phenotype (%),[8],20%
same,Population Mitochondria Different-Phenotype (%),[8],6%
same,Population Mitotic Cells (%),[8],85%
same,Population Normal (%),[8],72%
same,Population Pyknosed Nuclei (%),[8],2%
same,Population Tubulin-Different-Phenotype (%),[8],58%
same,Total Cell Count,[8],1994
